Measured values: ChEMBL document CHEMBL1909621, “Synthesis and biological evaluation of novel nitrogen- and sulfur-containing hetero-1,4-naphthoquinones as potent antifungal and antibacterial agents” (2011)
Values after ≈ are worked out from the molar mass of the structure shown. Active and inactive are the calls of the source. The rule behind the calls is not given here.

Key:
Assay type in all cases: functional
Aspergillus niger [1] = assay: Antifungal activity against Aspergillus niger F-1119 at 0.5% after 48 to 72 hrs by diffusion technique
In short: (§1)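 Fungi. Disk diffusion: 10⁹ spores (cells)/1 mL inoculum. Incubated 48–72 h at 28–30 °C. Zone around disk measured, with a nystatin control disk. Serial dilution: compounds dissolved in DMSO and diluted into wort agar, then inoculated. Incubated at 30 °C for 24–72 h. MIC recorded.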

Mycobacterium [2] = assay: Antibacterial activity against Mycobacterium luteum b-917 after 24 to 72 hrs by serial dilution technique
Yamadazyma tenuis [3] = assay: Antifungal activity against Candida tenuis VKM Y-70 at 0.5% after 48 to 72 hrs by diffusion technique; in short: as §1
Staphylococcus aureus [4] = assay: Antibacterial activity against Staphylococcus aureus 209-P at 0.5% after 24 hrs by diffusion technique
Aspergillus niger [5] = assay: Antifungal activity against Aspergillus niger F-1119 after 24 to 72 hrs by serial dilution technique; in short: as §1
Mycobacterium [6] = assay: Antibacterial activity against Mycobacterium luteum b-917 at 0.1% after 24 hrs by diffusion technique
Yamadazyma tenuis [7] = assay: Antifungal activity against Candida tenuis VKM Y-70 after 24 to 72 hrs by serial dilution technique; in short: as §1
Escherichia coli [8] = assay: Antibacterial activity against Escherichia coli B-906 after 24 to 72 hrs by serial dilution technique
Escherichia coli [9] = assay: Antibacterial activity against Escherichia coli B-906 at 0.1% after 24 hrs by diffusion technique
Staphylococcus aureus [10] = assay: Antibacterial activity against Staphylococcus aureus 209-P after 24 to 72 hrs by serial dilution technique
Mycobacterium [11] = assay: Antibacterial activity against Mycobacterium luteum b-917 at 0.5% after 24 hrs by diffusion technique
Escherichia coli [12] = assay: Antibacterial activity against Escherichia coli B-906 at 0.5% after 24 hrs by diffusion technique
Staphylococcus aureus [13] = assay: Antibacterial activity against Staphylococcus aureus 209-P at 0.1% after 24 hrs by diffusion technique
Yamadazyma tenuis [14] = assay: Antifungal activity against Candida tenuis VKM Y-70 at 0.1% after 48 to 72 hrs by diffusion technique; in short: as §1
Aspergillus niger [15] = assay: Antifungal activity against Aspergillus niger F-1119 at 0.1% after 48 to 72 hrs by diffusion technique; in short: as §1

Compound	diameter of the inhibition zone (DIZ) (Aspergillus niger [1]) [mm]	inhibition (Mycobacterium [2])	diameter of the inhibition zone (DIZ) (Yamadazyma tenuis [3]) [mm]	diameter of the inhibition zone (DIZ) (Staphylococcus aureus [4]) [mm]	inhibition (Aspergillus niger [5])	diameter of the inhibition zone (DIZ) (Mycobacterium [6]) [mm]	MIC (Yamadazyma tenuis [7]) [µg/mL]	inhibition (Escherichia coli [8])	diameter of the inhibition zone (DIZ) (Escherichia coli [9]) [mm]	inhibition (Staphylococcus aureus [10])	diameter of the inhibition zone (DIZ) (Mycobacterium [11]) [mm]	diameter of the inhibition zone (DIZ) (Escherichia coli [12]) [mm]	diameter of the inhibition zone (DIZ) (Staphylococcus aureus [13]) [mm]	diameter of the inhibition zone (DIZ) (Yamadazyma tenuis [14]) [mm]	diameter of the inhibition zone (DIZ) (Aspergillus niger [15]) [mm]	MIC (Mycobacterium [2]) [µg/mL]	MIC (Aspergillus niger [5]) [µg/mL]	inhibition zone (IZ) (Yamadazyma tenuis [14]) [mm]	MIC (Staphylococcus aureus [10]) [µg/mL]	inhibition (Yamadazyma tenuis [7])
O=C1C(Cl)=C(SCCCCCCCCCO)C(=O)c2ccccc21	0	inactive	0	0	inactive	0	31.2 (≈ 85 µM)	inactive	0	inactive	0	0	0	0	0	–	–	–	–	–
O=C1C(Sc2nc3ccc([N+](=O)[O-])cc3s2)=C(Sc2nc3ccc([N+](=O)[O-])cc3s2)C(=O)c2ccccc21	15	–	24	8	–	0	15.6 (≈ 27 µM)	inactive	0	inactive	11.7	0	0	15	8	125 (≈ 216 µM)	31.2 (≈ 53.9 µM)	–	–	–
O=C1C(Cl)=C(SCc2ccc(Cl)cc2)C(=O)c2ccccc21	7	–	14	7	–	0	15.6 (≈ 44.7 µM)	inactive	0	inactive	0	0	0	10	0	500 (≈ 1430 µM)	15.6 (≈ 44.7 µM)	–	–	–
CN[C@H](CC(C)C)C(=O)N[C@H]1C(=O)N[C@@H](CC(N)=O)C(=O)N[C@H]2C(=O)N[C@H]3C(=O)N[C@H](C(=O)N[C@H](C(=O)O)c4cc(O)cc(O)c4-c4cc3ccc4O)[C@H](O)c3ccc(c(Cl)c3)Oc3cc2cc(c3O[C@@H]2O[C@H](CO)[C@@H](O)[C@H](O)[C@H]2O[C@H]2C[C@](C)(N)[C@H](O)[C@H](C)O2)Oc2ccc(cc2Cl)[C@H]1O [VANCOMYCIN]	–	–	–	–	–	18	–	–	14	–	–	–	15	–	–	–	–	–	–	–
NYSTATIN	–	–	–	–	–	–	–	–	–	–	–	–	–	–	–	–	–	19	–	–
O=C1C(SCCCCO)=C(SCCCCO)C(=O)c2ccccc21	6	–	8	26	–	22	7.8 (≈ 21.3 µM)	inactive	0	–	31	0	18	0	0	15.6 (≈ 42.6 µM)	31.2 (≈ 85.1 µM)	–	15.6 (≈ 42.6 µM)	–
O=C1C(SCCCCCCCCCO)=C(SCCCCCCCCCO)C(=O)c2ccccc21	6	–	0	0	inactive	0	–	inactive	0	–	0	0	0	0	0	–	–	–	250 (≈ 493 µM)	inactive
O=C1C(SCc2ccco2)=C(SCc2ccco2)C(=O)c2ccccc21	10	–	0	7	–	7.7	15.6 (≈ 40.8 µM)	inactive	0	inactive	10.4	0	0	0	8	–	62.5 (≈ 163 µM)	–	–	–
Cc1cc(C)c(CSC2=C(SCc3c(C)cc(C)cc3C)C(=O)c3ccccc3C2=O)c(C)c1	0	inactive	0	0	inactive	0	125 (≈ 257 µM)	inactive	0	inactive	0	0	0	0	0	–	–	–	–	–
CCOC1=C(SCCCCO)C(=O)c2ccccc2C1=O	10	–	14.7	19.4	–	14.7	15.6 (≈ 50.9 µM)	inactive	0	–	25.4	0	12	8.4	0	31.2 (≈ 102 µM)	31.2 (≈ 102 µM)	–	250 (≈ 816 µM)	–
O=C1C2=C(SCCSCCSC3=C(SCCSCCS2)C(=O)c2ccccc2C3=O)C(=O)c2ccccc21	0	inactive	0	0	inactive	0	31.2 (≈ 50.6 µM)	inactive	0	inactive	0	0	0	0	0	–	–	–	–	–
O=C1C(Sc2ncccn2)=C(Sc2ncccn2)C(=O)c2ccccc21	9	–	7	9	–	6.7	125 (≈ 330 µM)	–	0	–	11.7	0	6	6	7	500 (≈ 1320 µM)	500 (≈ 1320 µM)	–	62.5 (≈ 165 µM)	–
CCOC1=C(SCc2c(C)cc(C)cc2C)C(=O)c2ccccc2C1=O	0	inactive	0	0	inactive	0	62.5 (≈ 171 µM)	inactive	0	inactive	0	0	0	0	0	–	–	–	–	–
O=C1CCSC2=C(SCCC(=O)OCC3(CO1)COC(=O)CCSC1=C(SCCC(=O)OC3)C(=O)c3ccccc3C1=O)C(=O)c1ccccc1C2=O	0	inactive	0	0	inactive	0	15.6 (≈ 19.6 µM)	inactive	0	inactive	0	0	0	0	0	–	–	–	–	–
O=C1C(SCc2ccc(Cl)cc2)=C(SCc2ccc(Cl)cc2)C(=O)c2ccccc21	0	–	7.4	0	–	0	15.6 (≈ 33.1 µM)	inactive	0	inactive	0	0	0	0	0	125 (≈ 265 µM)	31.2 (≈ 66.2 µM)	–	–	–
